Data as given in ChEMBL document CHEMBL1135690, “Benzodiazepine receptor ligands. 7. Synthesis and pharmacological evaluation of new 3-esters of the 8-chloropyrazolo[5,1-c][1,2,4]benzotriazine 5-oxide. 3-(2-Thienylmethoxycarbonyl) derivative: an anxioselective agent in rodents” (J Med Chem, 2002).

Legend:
Mus musculus [1] = test: Motor coordination of mouse as number of falls in 30 sec was reported after 100 mg/kg intraperitoneal dose using rotarod test; type: functional
Procedure, shortened: (§1)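 Male CD-1 mice are dosed po in 1% CMC (flumazenil ip). Falls from a rota rod turning at 24 rpm are counted over 30 s, 25 min after drug administration, and compared with vehicle-treated mice. Means ± SEM.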

Mus musculus [2] = test: Motor coordination of mouse as number of falls in 30 sec was reported after 30 mg/kg intraperitoneal dose using rotarod test; type: functional; procedure, shortened: as §1
Mus musculus [3] = test: Anxiolytic activity in mice using light-dark box and no. of transfers between compartments were reported at 100 mg/kg intraperitoneal dose; type: functional
Mus musculus [4] = test: Anxiolytic activity in mice using light-dark box and no. of transfers between compartments were reported at 30 mg/kg intraperitoneal dose; type: functional
Mus musculus [5] = test: Anxiolytic activity in mice using light-dark box and % time spent in light was reported at 100 mg/kg intraperitoneal dose; type: functional
Mus musculus [6] = test: Anxiolytic activity in mice using light-dark box and % time spent in light was reported at 30 mg/kg intraperitoneal dose; type: functional
Mus musculus [7] = test: Percent anticonvulsant activity against pentylenetetrazole (PTZ)-induced attacks at 100 mg/kg intraperitoneal dose.; type: functional
Mus musculus [8] = test: Percent anticonvulsant activity against pentylenetetrazole (PTZ)-induced attacks at 30 mg/kg intraperitoneal dose.; type: functional
[9] = biological target: GABA-A receptor; anion channel; set-up: species or system Bos taurus
[10] = Displacement of [3H]-Ro-15-1788 from rat GABA-A receptor alpha-2-beta-2-gamma-2 subunits expressed in HEK293 cells; type: cell-based
Procedure, shortened: (§2)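 Recombinant rat GABA-A subtypes are stably expressed in HEK293 cells grown in MEM/EBSS with 10% FCS at 37 °C. Membranes are made in 10 mM potassium phosphate pH 7.4 and resuspended with 100 mM KCl. Incubation uses 1–2 nM [3H]Ro15-1788 with compound at 10^-9–10^-5 M (≥6 concentrations), 1 h at 4 °C. […] Ki comes from Cheng–Prusoff, n=5, in triplicate.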

[11] = biological target: T1, GABA-A receptor; alpha-1/beta-2/gamma-2 (Rattus norvegicus, UniProt P18508+P62813+P63138); test: (§3) Displacement of [3H]Ro-151788 from rat GABA-A receptor alpha-1-beta-2-gamma-2 subunits expressed in HEK293 cells; type: cell-based
T1 sequence (P18508 whole entry): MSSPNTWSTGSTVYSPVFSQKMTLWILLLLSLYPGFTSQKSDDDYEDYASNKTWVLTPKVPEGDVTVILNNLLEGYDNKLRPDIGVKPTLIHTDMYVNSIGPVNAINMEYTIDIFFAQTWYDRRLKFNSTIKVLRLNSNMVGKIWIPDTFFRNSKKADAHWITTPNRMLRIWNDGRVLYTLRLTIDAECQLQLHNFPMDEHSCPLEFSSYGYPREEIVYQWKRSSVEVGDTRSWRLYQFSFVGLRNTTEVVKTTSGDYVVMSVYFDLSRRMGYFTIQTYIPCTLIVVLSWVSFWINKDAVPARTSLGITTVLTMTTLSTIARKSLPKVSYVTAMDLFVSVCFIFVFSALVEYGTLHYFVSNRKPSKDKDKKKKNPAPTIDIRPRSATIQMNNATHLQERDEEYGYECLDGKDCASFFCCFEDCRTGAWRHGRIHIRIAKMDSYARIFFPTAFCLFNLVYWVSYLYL
T1 sequence (P62813 whole entry): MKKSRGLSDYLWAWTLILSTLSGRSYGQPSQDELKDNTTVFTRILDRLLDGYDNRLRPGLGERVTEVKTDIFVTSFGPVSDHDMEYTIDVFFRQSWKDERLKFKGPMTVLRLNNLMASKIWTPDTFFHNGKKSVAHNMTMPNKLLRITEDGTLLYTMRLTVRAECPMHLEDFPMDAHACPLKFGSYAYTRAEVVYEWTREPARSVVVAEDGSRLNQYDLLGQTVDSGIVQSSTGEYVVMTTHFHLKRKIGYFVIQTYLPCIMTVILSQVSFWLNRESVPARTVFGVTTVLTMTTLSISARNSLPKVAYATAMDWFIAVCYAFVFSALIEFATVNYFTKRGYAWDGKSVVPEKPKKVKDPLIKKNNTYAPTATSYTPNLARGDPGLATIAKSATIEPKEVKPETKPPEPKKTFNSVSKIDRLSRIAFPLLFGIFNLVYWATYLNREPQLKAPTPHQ
T1 sequence (P63138 whole entry): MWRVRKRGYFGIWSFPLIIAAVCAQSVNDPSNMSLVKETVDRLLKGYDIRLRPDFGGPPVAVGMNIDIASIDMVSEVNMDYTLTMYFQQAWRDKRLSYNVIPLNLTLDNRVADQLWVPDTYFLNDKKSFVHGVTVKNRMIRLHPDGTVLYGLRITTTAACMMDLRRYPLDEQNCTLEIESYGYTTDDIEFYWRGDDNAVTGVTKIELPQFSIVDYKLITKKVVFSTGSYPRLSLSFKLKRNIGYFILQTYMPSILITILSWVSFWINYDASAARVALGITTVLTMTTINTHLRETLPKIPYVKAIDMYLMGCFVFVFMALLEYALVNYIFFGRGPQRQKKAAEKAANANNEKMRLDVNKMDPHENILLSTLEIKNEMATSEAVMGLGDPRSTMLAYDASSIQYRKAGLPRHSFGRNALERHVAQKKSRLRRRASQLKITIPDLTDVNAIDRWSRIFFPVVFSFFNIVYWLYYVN
Procedure, shortened: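 Membranes from HEK293 cells stably expressing recombinant rat GABA-A subtypes, homogenized in 10 mM potassium phosphate pH 7.4 and resuspended with 100 mM KCl. Incubation with 1–2 nM [3H]Ro15-1788 and test compound (10^-9–10^-5 M, at least six concentrations; DMSO ≤1%) for 1 h at 4 °C to equilibrium.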

[12] = biological target: GABA A receptor alpha-3/beta-2/gamma-2 (Rattus norvegicus, UniProt P18508+P20236+P63138); test: Displacement of [3H]Ro-151788 from rat GABA-A receptor alpha-3-beta-2-gamma-2 subunits expressed in HEK293 cells; type: cell-based
Chain of GABA A receptor alpha-3/beta-2/gamma-2 (P18508 whole entry): as the sequence (P18508 whole entry) above
Chain of GABA A receptor alpha-3/beta-2/gamma-2 (P20236 whole entry): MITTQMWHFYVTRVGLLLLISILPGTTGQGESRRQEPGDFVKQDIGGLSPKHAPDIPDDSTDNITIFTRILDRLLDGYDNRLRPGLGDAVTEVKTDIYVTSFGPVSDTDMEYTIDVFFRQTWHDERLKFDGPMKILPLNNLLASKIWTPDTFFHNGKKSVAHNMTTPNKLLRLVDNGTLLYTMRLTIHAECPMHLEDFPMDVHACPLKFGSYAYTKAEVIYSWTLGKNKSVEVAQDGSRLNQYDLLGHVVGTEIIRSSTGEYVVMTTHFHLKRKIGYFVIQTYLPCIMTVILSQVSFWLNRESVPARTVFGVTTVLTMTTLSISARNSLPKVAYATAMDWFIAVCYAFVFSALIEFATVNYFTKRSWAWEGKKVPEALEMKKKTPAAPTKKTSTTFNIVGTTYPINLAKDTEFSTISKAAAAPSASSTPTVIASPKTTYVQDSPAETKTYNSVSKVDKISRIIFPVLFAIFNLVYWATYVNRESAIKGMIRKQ
Chain of GABA A receptor alpha-3/beta-2/gamma-2 (P63138 whole entry): as the sequence (P63138 whole entry) above

[13] = Displacement of [3H]Ro-151788 from rat GABA-A receptor alpha-5-beta-3-gamma-2 subunits expressed in HEK293 cells; type: cell-based; procedure, shortened: as §2
Mus musculus [14] = test: Percent anticonvulsant activity against pentylenetetrazole (PTZ)-induced attacks at 1 mg/kg peroral dose; type: functional; conditions: route oral
Procedure, shortened: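 Male CD-1 mice are dosed po in 1% CMC (flumazenil ip). PTZ (90 mg/kg sc, in 0.9% saline) is injected 30 min later. Clonic generalized convulsions are scored over 30 min, with % protection compared with controls by χ2 analysis.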

Mus musculus [15] = test: Percent anticonvulsant activity against pentylenetetrazole (PTZ)-induced attacks at 10 mg/kg peroral dose; type: functional; conditions: route oral
Procedure, shortened: (§4)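 Male CD-1 mice dosed po in 1% carboxymethylcellulose, 30 min before PTZ (90 mg/kg sc, in 0.9% saline). Occurrence of clonic generalized convulsions noted over 30 min; χ² analysis vs control mice.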

Mus musculus [16] = test: Percent anticonvulsant activity against pentylenetetrazole (PTZ)-induced attacks at 100 mg/kg peroral dose; type: functional; conditions: route oral; procedure, shortened: as §4
Mus musculus [17] = test: Percent anticonvulsant activity against pentylenetetrazole (PTZ)-induced attacks at 3 mg/kg peroral dose; type: functional; conditions: route oral; procedure, shortened: as §4
Mus musculus [18] = test: Percent anticonvulsant activity against pentylenetetrazole (PTZ)-induced attacks at 30 mg/kg peroral dose; type: functional; conditions: route oral; procedure, shortened: as §4
Mus musculus [19] = test: Anxiolytic activity in mice using light-dark box and % time spent in light was reported at 1 mg/kg peroral dose; type: functional; conditions: route oral
Procedure, shortened: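 Light-dark box in male CD-1 mice. Ligands are given po in 1% CMC, flumazenil ip. Each mouse is placed in the centre of the lit area facing away from the dark one and explores for 5 min. Time in the illuminated side and number of transfers between compartments are recorded. Means ± SEM.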

Mus musculus [20] = test: Anxiolytic activity in mice using light-dark box and % time spent in light was reported at 10 mg/kg peroral dose; type: functional; conditions: route oral
Procedure, shortened: (§5)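 Male CD-1 mice (22–24 g) given drug po in 1% carboxymethylcellulose (10 mL/kg). Each mouse placed in the centre of the lighted area facing away from the dark compartment and allowed to explore for 5 min; time spent in the illuminated side and number of transfers between compartments recorded. Tests run between 10:00 and 15:00.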

Mus musculus [21] = test: Anxiolytic activity in mice using light-dark box and % time spent in light was reported at 100 mg/kg peroral dose; type: functional; conditions: route oral; procedure, shortened: as §5
Mus musculus [22] = test: Anxiolytic activity in mice using light-dark box and % time spent in light was reported at 3 mg/kg peroral dose; type: functional; conditions: route oral; procedure, shortened: as §5
Mus musculus [23] = test: Anxiolytic activity in mice using light-dark box and % time spent in light was reported at 30 mg/kg peroral dose; type: functional; conditions: route oral; procedure, shortened: as §5
Mus musculus [24] = test: Motor coordination of mouse as number of falls in 30 sec was reported after 1 mg/kg peroral dose using rotarod test; type: functional; conditions: route oral; procedure, shortened: as §1
Mus musculus [25] = test: Motor coordination of mouse as number of falls in 30 sec was reported after 10 mg/kg peroral dose using rotarod test; type: functional; conditions: route oral; procedure, shortened: as §1
Mus musculus [26] = test: Motor coordination of mouse as number of falls in 30 sec was reported after 100 mg/kg peroral dose using rotarod test; type: functional; conditions: route oral
Procedure, shortened: (§6)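 Male CD-1 mice dosed po (suspension in 1% carboxymethylcellulose, 10 mL/kg). Rota rod turning at 24 rpm; falls from the rod counted over 30 s, 25 min after drug administration.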

Mus musculus [27] = test: Motor coordination of mouse as number of falls in 30 sec was reported after 3 mg/kg peroral dose using rotarod test; type: functional; conditions: route oral; procedure, shortened: as §6
Mus musculus [28] = test: Motor coordination of mouse as number of falls in 30 sec was reported after 30 mg/kg peroral dose using rotarod test; type: functional; conditions: route oral; procedure, shortened: as §6
Mus musculus [29] = test: Anxiolytic activity in mice using light-dark box and no. of transfers between compartments were reported at 100 mg/kg peroral dose; type: functional; conditions: route oral; procedure, shortened: as §5
Mus musculus [30] = test: Anxiolytic activity in mice using light-dark box and no. of transfers between compartments were reported at 1 mg/kg peroral dose; type: functional; conditions: route oral; procedure, shortened: as §5
Mus musculus [31] = test: Anxiolytic activity in mice using light-dark box and no. of transfers between compartments were reported at 3 mg/kg peroral dose; type: functional; conditions: route oral; procedure, shortened: as §5
Mus musculus [32] = test: Anxiolytic activity in mice using light-dark box and no. of transfers between compartments were reported at 30 mg/kg peroral dose; type: functional; conditions: route oral; procedure, shortened: as §5
[33] = Anticonvulsant activity electroshock induced convulsions and % lethality obtained at dose of 30 mg/kg; type: organism-based; set-up: dose 30 mg/kg; conditions: mouse, in vivo, read-out: Lethality
Procedure, shortened: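 Male CD-1 mice (22–24 g), groups of 10–16, dosed po in 1% carboxymethylcellulose at 10 mL/kg. Electroshock (40 mA, 0.2 s, 50 Hz) applied to the corneas 30 min after dosing. End point is tonic hind limb extension; % protection and % lethality are recorded against vehicle-treated mice (χ2 analysis).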

Mus musculus [34] = test: Anticonvulsant activity electroshock induced convulsions in hind limb of mice at a dose of 30 mg/kg; type: functional, Hindlimb
Procedure, shortened: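 Male CD-1 mice (22–24 g); oral dosing as suspension in 1% carboxymethylcellulose (10 mL/kg), 30 min before corneal electroshock (40 mA, 0.2 s, 50 Hz). Groups of 10–16 mice; end point tonic hind limb extension; lethality also recorded; χ² analysis vs CMC-treated mice.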

Mus musculus [35] = test: Anxiolytic activity in mice using light-dark box and no. of transfers between compartments were reported at 10 mg/kg peroral dose; type: functional; conditions: route oral; procedure, shortened: as §5
[36] = biological target: T1, GABA-A receptor; alpha-1/beta-2/gamma-2; test: as §3; type: cell-based; remark: listed apart in the source

Structure (SMILES): CCOC(=O)c1ncn2c1CN(C)C(=O)c1cc(F)ccc1-2 [FLUMAZENIL]
- No. of falls (Mus musculus [1]): 0.4
- No. of falls (Mus musculus [2]): 0.33
- No. of transfers (Mus musculus [3]): 15.2
- No. of transfers (Mus musculus [4]): 11.8
- Activity (Mus musculus [5]): 119%
- Activity (Mus musculus [6]): 90.36%
- Activity (Mus musculus [7]): 5.3%
- Activity (Mus musculus [8]): 11.1%

Structure (SMILES): O=C(OCc1cccs1)c1cnn2c1n[n+]([O-])c1ccc(Cl)cc12
- Ki [9]: 6.8 nM
- Ki [10]: 26 nM
- Ki [11]: 3 nM
- Ki [12]: 12 nM
- Ki [13]: 8.6 nM
- Activity (Mus musculus [14]): 20%
- Activity (Mus musculus [15]): 15.38%
- Activity (Mus musculus [16]): 20%
- Activity (Mus musculus [17]): 0%
- Activity (Mus musculus [18]): 40%
- Activity (Mus musculus [19]): 12.89%
- Activity (Mus musculus [20]): 155.1%
- Activity (Mus musculus [21]): 157.1%
- Activity (Mus musculus [22]): 170.8%
- Activity (Mus musculus [23]): 144.3%
- No. of falls (Mus musculus [24]): 0.1
- No. of falls (Mus musculus [25]): 0.15
- No. of falls (Mus musculus [26]): 0
- No. of falls (Mus musculus [27]): 0.1
- No. of falls (Mus musculus [28]): 0.1
- No. of transfers (Mus musculus [29]): 14.6
- No. of transfers (Mus musculus [30]): 21.1
- No. of transfers (Mus musculus [31]): 15.6
- No. of transfers (Mus musculus [32]): 20.5
- mortality [33]: 40%
- Activity (Mus musculus [34]): 0%
- No. of transfers (Mus musculus [35]): 16.6

Structure (SMILES): [O-][n+]1nc2c(-c3ccsc3)cnn2c2cc(Cl)ccc21
- Ki [10]: 12 nM
- Ki [36]: 4.1 nM
- Ki [12]: 33 nM
- Ki [13]: 18 nM
